Test results reported in ChEMBL document CHEMBL1240406, “Identification of novel human immunodeficiency virus type 1-inhibitory peptides based on the antimicrobial peptide database” (Antimicrob Agents Chemother, 2010).
The source made the active and inactive calls. The calls are words filed in the database; no cut-off is given here. Where a SMILES comes first, the peptide text is derived from it. [ ]: non-standard residue; d: D form. aThr = C[C@H](O)[C@H](N)C(=O)O

Key:
[1] = Therapeutic index, ratio of TC50 for human CEM-SS cells infected with HIV1 3B to EC50 for HIV1 3B infected in human CEM-SS cells; format: cell-based; settings: read-out: TI
In short: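 CEM-SS cells (2.5 × 10^3/well) in RPMI 1640 with 10% heat-inactivated FBS were infected with HIV-1 IIIB (MOI 0.0005–0.001). Peptides were added in triplicate at six serial concentrations, 0.32–100 μg/ml. Cultures were held at 37°C, 5% CO2 for 6 days, then stained with XTT. EC50 (virus inhibition) and TC50 (cell viability) were derived from the XTT read-out, and TI was taken from these.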

[2] = Cytotoxicity against human CEM-SS cells infected with HIV1 3B after 6 days by XTT assay; format: cell-based; settings: read-out: TC50
[3] = test system: Human immunodeficiency virus 1; assay: Antiviral activity against HIV1 3B infected in human CEM-SS cells assessed as inhibition of viral replication after 6 days by XTT assay; format: functional, organism-based
In short: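 Peptides were added in triplicate at six serial concentrations, 0.32–100 μg/ml. Cultures were held at 37°C, 5% CO2 for 6 days, then stained with XTT. EC50 (virus inhibition) and TC50 (cell viability) were derived from the XTT read-out, and TI was taken from these.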

Escherichia coli = assay: Antibacterial activity against Escherichia coli K-12; format: functional, organism-based
[4] = Human immunodeficiency virus 1, 3B, CEM-SS, 144 h

Compound | selectivity ratio [1] | CC50 at 144 h [2] [µM] | EC50 [3, 4] [µM] | Activity (Escherichia coli) | EC50 ([3]; cem-ss) [µM]
CC[C@H](C)[C@H](NC(=O)[C@H](CC(C)C)NC(=O)[C@@H]1CCCN1C(=O)[C@H](Cc1ccccc1)NC(=O)[C@H](CC(C)C)NC(=O)[C@@H](N)Cc1ccccc1)C(=O)N[C@H](C(=O)N[C@@H](CO)C(=O)N[C@@H](Cc1ccccc1)C(=O)N[C@@H](CC(C)C)C(=O)N[C@@H](CO)C(=O)N[C@@H](CCCCN)C(=O)N[C@H](C(=O)N[C@@H](CC(C)C)C(=O)O)C(C)C)[C@H](C)O | 2.07 | 34.6 | 16.7 | – | –
CC[C@H](C)[C@H](NC(=O)[C@H](CCCCN)NC(=O)[C@H](CCC(=O)O)NC(=O)[C@H](CCCCN)NC(=O)[C@H](CO)NC(=O)[C@H](CCCCN)NC(=O)[C@H](CCCNC(=N)N)NC(=O)[C@H](Cc1ccccc1)NC(=O)[C@H](Cc1ccccc1)NC(=O)[C@H](CC(=O)O)NC(=O)CNC(=O)[C@H](CC(C)C)NC(=O)[C@@H](N)CC(C)C)C(=O)NCC(=O)N[C@@H](CCCCN)C(=O)N[C@@H](CCC(=O)O)C(=O)N[C@@H](Cc1ccccc1)C(=O)N[C@@H](CCCCN)C(=O)N[C@@H](CCCNC(=N)N)C(=O)N[C@H](C(=O)N[C@H](C(=O)N[C@@H](CCC(N)=O)C(=O)N[C@@H](CCCNC(=N)N)C(=O)N[C@H](C(=O)N[C@@H](CCCCN)C(=O)N[C@@H](CC(=O)O)C(=O)N[C@@H](Cc1ccccc1)C(=O)N[C@@H](CC(C)C)C(=O)N[C@@H](CCCNC(=N)N)C(=O)N[C@@H](CC(N)=O)C(=O)N[C@@H](CC(C)C)C(=O)N[C@H](C(=O)N1CCC[C@H]1C(=O)N[C@@H](CCCNC(=N)N)C(=O)N[C@H](C(=O)N[C@@H](CCC(=O)O)C(=O)N[C@@H](CO)C(=O)O)[C@@H](C)O)C(C)C)[C@@H](C)CC)C(C)C)[C@@H](C)CC | – | – | – | inactive | –
CC[C@H](C)[C@H](NC(=O)[C@H](CC(C)C)NC(=O)[C@H](C)NC(=O)[C@@H]1CCCN1C(=O)[C@H](CCCNC(=N)N)NC(=O)[C@@H](N)Cc1ccccc1)C(=O)N[C@H](C(=O)N[C@@H](CCCNC(=N)N)C(=O)N[C@H](C(=O)N[C@@H](CCCCN)C(=O)NCC(=O)N[C@H](C(=O)N[C@@H](CCCNC(=N)N)C(=O)N[C@@H](CC(C)C)C(=O)O)[C@H](C)O)[C@H](C)O)C(C)C [Hyposin-5] (H-FRPALIVR[aThr]KG[aThr]RL-OH) | – | > 61.4 | > 61.4 | – | –
CC[C@H](C)[C@H](NC(=O)[C@@H]1CCCN1C(=O)[C@H](Cc1cnc[nH]1)NC(=O)[C@H](CCCCN)NC(=O)[C@@H]1CCCN1C(=O)[C@@H](N)CCCNC(=N)N)C(=O)N[C@@H](CCCCN)C(=O)N[C@@H](Cc1cnc[nH]1)C(=O)N[C@@H](CCC(N)=O)C(=O)NCC(=O)N[C@@H](CC(C)C)C(=O)N1CCC[C@H]1C(=O)N[C@@H](CCC(N)=O)C(=O)N[C@@H](CCC(=O)O)C(=O)N[C@H](C(=O)N[C@@H](CC(C)C)C(=O)N[C@@H](CC(N)=O)C(=O)N[C@@H](CCC(=O)O)C(=O)N[C@@H](CC(N)=O)C(=O)N[C@@H](CC(C)C)C(=O)N[C@@H](CC(C)C)C(=O)N[C@@H](CCCNC(=N)N)C(=O)N[C@@H](Cc1ccccc1)C(=O)O)C(C)C [ISRACIDIN] | – | > 36.2 | > 36.2 | – | –
CC[C@H](C)[C@H](NC(=O)[C@H](CO)NC(=O)[C@H](CC(C)C)NC(=O)[C@H](Cc1ccccc1)NC(=O)CN)C(=O)N[C@@H](CC(C)C)C(=O)N[C@@H](CCCCN)C(=O)N[C@@H](CCCCN)C(=O)N[C@H](C(=O)N[C@@H](CC(C)C)C(=O)N1CCC[C@H]1C(=O)N[C@@H](CCCCN)C(=O)N[C@H](C(=O)N[C@@H](CCSC)C(=O)N[C@@H](C)C(=O)N[C@@H](Cc1cnc[nH]1)C(=O)N[C@@H](CCSC)C(=O)N[C@@H](CCCCN)C(N)=O)C(C)C)C(C)C [MELECTIN] | – | 7.75 | – | – | –
CC[C@H](C)[C@H](NC(=O)[C@H](CCCNC(=N)N)NC(=O)[C@H](CC(C)C)NC(=O)[C@H](CCC(N)=O)NC(=O)[C@H](CCCCN)NC(=O)[C@H](CC(C)C)NC(=O)[C@H](CC(C)C)NC(=O)[C@H](CC(C)C)NC(=O)[C@@H](NC(=O)[C@H](CCCCN)NC(=O)[C@H](CC(=O)O)NC(=O)[C@H](C)NC(=O)[C@@H](NC(=O)[C@H](CCCCN)NC(=O)[C@H](CCCCN)NC(=O)[C@H](CC(=O)O)NC(=O)[C@@H](NC(=O)[C@@H](N)Cc1cnc[nH]1)C(C)C)C(C)C)C(C)C)C(=O)N[C@@H](CCSC)C(=O)N[C@@H](CCCNC(=N)N)C(=O)N[C@@H](CC(C)C)C(=O)N[C@@H](CC(C)C)C(=O)N[C@H](C(=O)N[C@@H](CCCNC(=N)N)C(=O)N[C@@H](CC(C)C)C(=O)O)[C@@H](C)O [SPINIGERIN] | > 10.9 | > 33.3 | 3.05 | – | –
Cc1cn([C@H]2C[C@H](N=[N+]=[N-])[C@@H](CO)O2)c(=O)[nH]c1=O [ZIDOVUDINE] | – | > 0.5 | – | – | –
H-FFHHIFRGIVHVGKTIHRLVTG-OH [Piscidin 3] | – | 6.9 | – | – | –
H-GAWKNFWSSLRKGFYDGEAGRAIRR-OH | – | > 34.1 | > 34.1 | – | –
H-GFGKAFHSVSNFAKKHKTA-NH2 [STYELIN A] | – | > 48.5 | > 48.5 | – | –
H-GFKDLLKGAAKALVKTVLF-NH2 [Ascaphin-8] | 2.4 | 2.9 | 1.2 | – | –
H-GFKRIVQRIKDFLRNLV-NH2 | 14.2 | 10.8 | 0.76 | – | –
H-GFLDIIEKIAKSW-OH | > 6.3 | > 65.8 | 10.5 | – | –
H-GIFDKLAKEISIW-OH | – | > 65.8 | > 65.8 | – | –
H-GIIDIAKKLFESW-OH | > 3.3 | > 65.8 | 20.1 | – | –
H-GIWDTIKSMGKVFAGKILQNL-NH2 [Brevinin-2] | 4.49 | 7.42 | 1.65 | – | –
H-GIWSDLAEIIKKF-OH | – | > 65.8 | – | – | –
H-GKPRPYSPRPTSHPRPIRV-OH [DROSOCIN] | – | > 45.5 | > 45.5 | – | –
H-GLADFLNKAVGKVVDFVKS-NH2 [Desertcolin 1] | – | > 49.9 | > 49.9 | – | –
H-GLFDIIKKIAESW-OH | 3.2 | 37 | 11.7 | – | –
H-GLKKLLGKLLKKLGKLLLK-OH | < 0.5 | 25.1 | > 47.5 | Active | –
H-GLLGLLGSVVSHVVPAIVGHF-NH2 [Maculatin 1.3] | 2.01 | 8.02 | 4 | – | –
H-GLNTLKKVFQGLHEAIKLINNHVQ-OH | – | > 36.8 | 35.7 | – | –

Compound | selectivity ratio [1] | CC50 at 144 h [2] [µM] | EC50 [3, 4] [µM] | Activity (Escherichia coli) | EC50 ([3]; cem-ss) [µM]
H-GLRRLLGRLLRRLGRLLLR-OH | 5.8 | 25.7 | 4.4 | – | –
H-GLRSKIWLWVLLMIWQESNKFKKM-OH | > 1.04 | > 32.9 | 31.6 | – | –
H-GLRSRIWLWVLLMIWQESNRFKRM-OH | > 25.7 | > 32.1 | 1.25 | – | –
H-GLWEKIDKFASII-OH | – | > 65.8 | > 65.8 | – | –
H-GMASKAGAIAGKIAKVALKAL-NH2 | – | > 50.8 | > 50.8 | – | –
H-GNNRPVYIPQPRPPHPRI-OH [Apidaecin IA] | – | > 47.4 | > 47.4 | – | –
H-GWFDIIKKIASEL-OH | 3.6 | 38.9 | 10.7 | – | –
H-GWFDVVKHIAKRF-NH2 | 3.55 | 10.6 | 2.99 | – | –
H-GWLKKIESIIDAF-OH | > 2.2 | > 65.8 | 29.5 | – | –
H-IKWKKLLRAAKRIL-NH2 | < 0.02 | 1.3 | > 57.6 | – | –
H-ILGPVLGLVSDTLDDVLGIL-OH | – | > 49.4 | > 49.4 | – | –
H-ILGPVLGLVSRTLRRVLGIL-OH | 3.9 | 8.7 | 2.2 | – | –
H-INLKAIAALAKKLL-OH | – | > 67.6 | > 67.6 | – | –
H-IWLTALKFLGKHAAKHLAKQQLSKL-OH [Lycotoxin I] | < 0.07 | 2.4 | > 35.2 | – | –
H-KGRGKQGGKVRAKAKTRSS-OH [Parasin I] | – | > 50 | > 50 | – | –
H-LLKELWTKIKGAGKAVLGKIKGLL-OH [Ponericin L2] | 17.6 | 24.7 | – | – | 1.4
H-NLVSGLIEARKYLEQLHRKLKNRKV-OH | – | > 33.3 | > 33.3 | – | –
H-RQRVEELSKFSKKGAAARRRK-OH [Misgurin] | – | > 40 | > 40 | – | –
H-SLSRFLRFLKIVYRRAF-NH2 | 10.4 | 8.6 | 0.83 | – | –
H-SWKSMAKKLKEYMEKLKQRA-OH [Latarcin 3a] | > 1.23 | > 40.3 | 32.7 | – | –
H-VDKPDYRPRPRPPNM-OH [Metalnikowin I] | – | > 54.4 | > 54.4 | – | –
H-VFQFLGRIIHHVGNFVHGFSHVF-OH [Clavanin B] | > 5.18 | 37.1 | 7.1 | – | –
